Data from ChEMBL document CHEMBL1131058, “Studies on quinazolines and 1,2,4-benzothiadiazine 1,1-dioxides. 8.1, 2 synthesis and pharmacological evaluation of tricyclic fused quinazolines and 1,2,4-benzothiadiazine 1,1-dioxides as potential alpha1-adrenoceptor antagonists” (J Med Chem, 1998).

Legend:
[1] = molecular target: T1, Adrenergic receptor alpha-1 (Rattus norvegicus, UniProt P15823+P23944+P43140); experiment: Binding affinity towards Alpha-1 adrenergic receptor measured by displacement of [3H]prazosin from rat brain cortex membranes; type: cell membranes, Membrane
T1 sequence (P15823 whole entry): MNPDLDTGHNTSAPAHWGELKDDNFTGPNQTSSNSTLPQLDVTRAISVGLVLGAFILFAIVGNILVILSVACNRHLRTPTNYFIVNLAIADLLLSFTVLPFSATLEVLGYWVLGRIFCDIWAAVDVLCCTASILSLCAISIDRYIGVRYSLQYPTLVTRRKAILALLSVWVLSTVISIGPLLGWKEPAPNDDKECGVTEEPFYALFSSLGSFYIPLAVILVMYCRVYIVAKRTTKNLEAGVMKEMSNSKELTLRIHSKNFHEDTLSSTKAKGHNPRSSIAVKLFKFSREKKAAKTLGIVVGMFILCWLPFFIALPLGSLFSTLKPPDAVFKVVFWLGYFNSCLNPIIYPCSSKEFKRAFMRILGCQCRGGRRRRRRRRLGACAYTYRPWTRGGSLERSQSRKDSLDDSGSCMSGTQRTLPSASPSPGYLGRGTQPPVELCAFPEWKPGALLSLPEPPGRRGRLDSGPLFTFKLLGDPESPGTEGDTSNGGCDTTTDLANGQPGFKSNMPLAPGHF
T1 sequence (P23944 whole entry): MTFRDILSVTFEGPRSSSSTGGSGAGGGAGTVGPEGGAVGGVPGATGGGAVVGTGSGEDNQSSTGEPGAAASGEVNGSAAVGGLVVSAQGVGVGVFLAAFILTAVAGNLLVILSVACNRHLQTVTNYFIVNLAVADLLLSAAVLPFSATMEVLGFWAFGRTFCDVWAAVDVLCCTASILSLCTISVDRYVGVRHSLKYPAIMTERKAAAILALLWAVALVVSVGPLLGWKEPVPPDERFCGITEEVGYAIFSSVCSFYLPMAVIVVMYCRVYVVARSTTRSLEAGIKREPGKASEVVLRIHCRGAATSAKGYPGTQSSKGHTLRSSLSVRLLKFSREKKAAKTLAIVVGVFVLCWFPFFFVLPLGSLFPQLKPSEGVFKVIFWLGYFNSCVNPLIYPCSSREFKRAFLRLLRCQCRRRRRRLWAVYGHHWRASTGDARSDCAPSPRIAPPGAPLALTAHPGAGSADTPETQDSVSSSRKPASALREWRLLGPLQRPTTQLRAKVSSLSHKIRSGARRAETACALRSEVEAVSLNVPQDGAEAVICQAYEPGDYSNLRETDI
T1 sequence (P43140 whole entry): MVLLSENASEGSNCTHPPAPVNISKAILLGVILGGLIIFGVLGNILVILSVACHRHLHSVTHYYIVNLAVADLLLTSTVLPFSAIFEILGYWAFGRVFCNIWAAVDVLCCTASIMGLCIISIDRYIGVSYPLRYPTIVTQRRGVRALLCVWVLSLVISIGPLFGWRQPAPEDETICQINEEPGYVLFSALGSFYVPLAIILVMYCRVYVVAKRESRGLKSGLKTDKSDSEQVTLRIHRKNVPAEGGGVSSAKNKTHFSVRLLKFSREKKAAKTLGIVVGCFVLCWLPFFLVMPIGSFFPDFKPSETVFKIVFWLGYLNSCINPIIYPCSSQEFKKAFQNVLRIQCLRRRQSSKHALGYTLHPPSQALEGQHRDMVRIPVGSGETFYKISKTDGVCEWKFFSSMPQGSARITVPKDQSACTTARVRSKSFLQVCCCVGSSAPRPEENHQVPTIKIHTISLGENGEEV
In short: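 Triplicate competition binding against 0.2-0.25 nM [³H]prazosin in Tris buffer pH 7.4, 30 min at room temperature. Competitor range 0.1-200 nM. Nonspecific binding defined with 10 µM phentolamine. Reaction stopped by GF/B filtration with two cold Tris washes. Membrane protein 300-400 µg per assay. Ki calculated from the data; mean ± SEM of 3-6 experiments.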

[2] = molecular target: T2, Adrenergic receptor alpha-2 (Rattus norvegicus, UniProt P22086+P19328+P22909); experiment: Displacement of clonidine from Alpha-2 adrenergic receptor in rat brain cortex; type: tissue-based
T2 sequence (P22086 whole entry): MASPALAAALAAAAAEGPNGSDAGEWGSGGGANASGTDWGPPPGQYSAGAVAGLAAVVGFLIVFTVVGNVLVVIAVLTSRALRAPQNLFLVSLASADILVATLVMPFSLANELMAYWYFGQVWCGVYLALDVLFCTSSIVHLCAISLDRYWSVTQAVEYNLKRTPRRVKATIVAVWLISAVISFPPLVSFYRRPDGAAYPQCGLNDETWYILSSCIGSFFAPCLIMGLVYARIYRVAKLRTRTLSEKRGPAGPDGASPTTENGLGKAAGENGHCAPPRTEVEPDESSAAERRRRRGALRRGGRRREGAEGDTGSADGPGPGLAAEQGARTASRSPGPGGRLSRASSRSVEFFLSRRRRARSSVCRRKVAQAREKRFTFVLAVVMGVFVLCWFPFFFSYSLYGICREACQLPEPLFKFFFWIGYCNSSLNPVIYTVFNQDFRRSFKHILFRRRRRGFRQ
T2 sequence (P19328 whole entry): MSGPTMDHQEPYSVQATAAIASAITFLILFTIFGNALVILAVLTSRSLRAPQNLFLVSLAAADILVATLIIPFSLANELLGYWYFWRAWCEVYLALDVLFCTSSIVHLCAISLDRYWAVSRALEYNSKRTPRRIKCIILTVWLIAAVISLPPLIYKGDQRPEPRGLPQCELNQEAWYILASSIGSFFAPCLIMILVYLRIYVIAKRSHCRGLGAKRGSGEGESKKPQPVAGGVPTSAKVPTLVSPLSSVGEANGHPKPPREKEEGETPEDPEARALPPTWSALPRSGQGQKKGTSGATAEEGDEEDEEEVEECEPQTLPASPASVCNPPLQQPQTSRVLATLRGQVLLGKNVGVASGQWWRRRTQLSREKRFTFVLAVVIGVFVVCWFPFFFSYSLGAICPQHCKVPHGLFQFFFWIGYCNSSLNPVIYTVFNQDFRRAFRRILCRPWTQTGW
T2 sequence (P22909 whole entry): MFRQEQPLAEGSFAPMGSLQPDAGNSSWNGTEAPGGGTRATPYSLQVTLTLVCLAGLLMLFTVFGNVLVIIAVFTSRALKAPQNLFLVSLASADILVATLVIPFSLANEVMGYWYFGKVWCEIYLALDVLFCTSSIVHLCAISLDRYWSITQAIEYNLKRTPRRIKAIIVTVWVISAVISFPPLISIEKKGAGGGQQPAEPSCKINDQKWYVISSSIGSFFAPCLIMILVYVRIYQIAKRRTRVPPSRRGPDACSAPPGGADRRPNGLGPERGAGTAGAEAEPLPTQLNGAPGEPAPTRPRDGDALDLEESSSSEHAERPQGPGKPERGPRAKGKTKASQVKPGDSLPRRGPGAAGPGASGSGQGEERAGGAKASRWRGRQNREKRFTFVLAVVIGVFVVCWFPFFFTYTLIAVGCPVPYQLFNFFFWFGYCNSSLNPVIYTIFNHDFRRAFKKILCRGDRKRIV
In short: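 α2 competition binding run in triplicate with 1 nM [³H]clonidine plus 10 mM MgCl₂ in Tris pH 7.4, 30 min at room temperature. Test compounds at 1-100 µM. Nonspecific binding defined with 10 µM clonidine. Membranes collected on GF/B filters and washed twice with cold Tris. Protein 300-400 µg per assay. Ki given as mean ± SEM of 3-6 experiments.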

[3] = Selectivity ratio for binding affinity towards alpha2 and alpha-1 adrenoceptors
In short: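 Ratio of α2 Ki ([³H]clonidine binding) to α1 Ki ([³H]prazosin binding), both measured in rat cortical membrane competition assays.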

Row | SMILES | Ki [1] [µM] | Ki [2] [µM] | Ratio [3]
1 | O=c1c2ccccc2nc2scc(CN3CCN(c4ccccc4Cl)CC3)n12 | > 10 |  | 
2 | Oc1nc2ccccc2c2nc(CN3CCN(c4ccccc4Cl)CC3)cn12 | 0.00929 | 4.51 | 486
3 | COc1ccccc1N1CCN(Cc2c(Br)nc3c4ccccc4n(C)c(=O)n23)CC1 | > 10 |  | 
4 | Cn1c(=O)n2c(CN3CCN(c4ccccc4Cl)CC3)cnc2c2ccccc21 | 0.00428 | 0.525 | 123
5 | Oc1nc2ccccc2c2nc(CN3CCN(c4ccccc4Cl)CC3)c(Br)n12 | > 10 |  | 
6 | COc1ccccc1N1CCN(Cc2nc3c4ccccc4n(C)c(=O)n3c2Br)CC1 | > 10 |  | 
7 | COc1ccccc1N1CCN(Cc2cn3c(=O)n(C)c4ccccc4c3n2)CC1 | 0.0065 | 3.25 | 499
8 | Cn1c(=O)n2cc(CN3CCN(c4ccccc4Cl)CC3)nc2c2ccccc21 | 0.0141 | 0.513 | 36
9 | COc1ccccc1N1CCN(Cc2nc3c4ccccc4nc(O)n3c2Br)CC1 | > 10 |  | 
10 | COc1ccccc1N1CCN(CC2CN=C3Nc4ccccc4S(=O)(=O)N32)CC1 (stereo not given) | 0.00495 | 0.46 | 93
11 | Oc1nc2ccccc2c2nc(Br)c(CN3CCN(c4ccccc4Cl)CC3)n12 | > 10 |  | 
12 | COc1ccccc1N1CCN(Cc2c(Br)sc3nc4ccccc4c(=O)n23)CC1 | > 10 |  | 
13 | COc1ccccc1N1CCN(Cc2c(Br)nc3c4ccccc4nc(O)n23)CC1 | > 10 |  | 
14 | COc1ccccc1N1CCN(Cc2cnc3c4ccccc4n(C)c(=O)n23)CC1 | 0.0061 | 3.09 | 506
15 | Cn1c(=O)n2c(CN3CCN(c4ccccc4Cl)CC3)c(Br)nc2c2ccccc21 | > 10 |  | 
16 | Cn1c(=O)n2c(Br)c(CN3CCN(c4ccccc4Cl)CC3)nc2c2ccccc21 | > 10 |  | 
17 | COc1ccccc1N1CCN(CC2CSc3nc4ccccc4c(=O)n32)CC1 (stereo not given) | > 10 |  | 
18 | O=c1c2ccccc2nc2sc(Br)c(CN3CCN(c4ccccc4Cl)CC3)n12 | > 10 |  | 
19 | COc1ccccc1N1CCN(Cc2csc3nc4ccccc4c(=O)n23)CC1 | > 10 |  | 
20 | O=S1(=O)c2ccccc2NC2=NCC(CN3CCN(c4ccccc4Cl)CC3)N21 (stereo not given) | 0.0118 | 2.29 | 194
21 | COc1ccccc1N1CCN(CC2CN=C3Nc4ccccc4C(=O)N32)CC1 (stereo not given) | 0.186 |  | 
